Experimental data from different studies.
Compare with care: the assays were run in different laboratories.
Observed: enzyme activity
Mode: inhibitor
EGFR: Epidermal growth factor receptor (EGFR, Homo sapiens, UniProt P00533)
EGFR L858R/T790M: Epidermal growth factor receptor (EGFR, Homo sapiens, UniProt P00533, L858R/T790M)

Compound	target	assay	conditions	IC50 [nM]
OCc1ccc(Nc2ccc3c(Nc4cccc(C(F)(F)F)c4)ncnc3c2)cc1	EGFR	radiometric	–	2.53
C=CC(=O)Nc1cc(Nc2nc(N3CCc4sccc4C3)c3cccnc3n2)c(OC)cc1N1CCC(N(C)C)CC1	EGFR	ELISA	–	> 1000
COCCOc1cc2ncnc(Nc3ccc(OCCCn4ccnc4[N+](=O)[O-])c(Cl)c3)c2cc1OCCOC	EGFR	FRET	–	400
COc1ccc(-c2nn(-c3ccc(S(C)(=O)=O)cc3)cc2/C=N/N=c2\[nH]c(-c3ccc(Br)cc3)cs2)cc1	EGFR L858R/T790M	–	–	31
CCN(CC)CCCn1cccc1/C=N/NC(=O)Nc1cc2c(Nc3ccc(F)c(Cl)c3)ncnc2cc1O[C@H]1CCOC1	EGFR L858R/T790M	–	–	12.8
Oc1ncnc2cc(Nc3nc(-c4ccc(C(F)(F)F)cc4)cs3)ccc12	EGFR	ELISA	–	2.17
CC(C)Cc1ccc(-c2nn(-c3ccc(S(C)(=O)=O)cc3)cc2/C=N/N=c2\[nH]c(-c3ccc([N+](=O)[O-])cc3)cs2)cc1	EGFR L858R/T790M	–	–	164
COc1cccc(CNc2ncnc3cc(Cl)ccc23)c1	EGFR	mobility shift	–	1700
C=C(Cl)C(=O)Nc1cc(Nc2nc(Nc3cnn(C)c3)c3sccc3n2)c(OC)cc1N1CCN(C)CC1	EGFR	ELISA	–	> 1000
Cc1ccc(-c2csc(Nc3ccc4c(O)ncnc4c3)n2)cc1	EGFR	ELISA	–	8.59
COc1cc2ncnc(Nc3ccc(F)c(Cl)c3)c2cc1NC(=O)N/N=C/c1cccn1CCCN(C)C	EGFR	–	–	1.2
C=C(Cl)C(=O)Nc1cc(Nc2nc(Nc3cnn(C)c3)c3sccc3n2)c(OC)cc1N(C)CCN(C)C	EGFR	ELISA	–	100
COc1ccc(-c2nn(-c3ccc(S(C)(=O)=O)cc3)cc2C=N/N=c2\[nH]c(-c3ccc([N+](=O)[O-])cc3)cs2)cc1	Epidermal growth factor receptor (EGFR, Homo sapiens, UniProt P00533, L858R)	–	–	31
Oc1ccc(-c2csc(Nc3ccc4c(O)ncnc4c3)n2)cc1	EGFR	ELISA	–	16.3
C=C(Cl)C(=O)Nc1cc(Nc2nc(N3CCOCC3)c3sccc3n2)c(OC)cc1N(C)CCN(C)C	Epidermal growth factor receptor (EGFR, Homo sapiens, UniProt P00533, C797S/L858R/T790M)	ELISA	–	> 1000
CCN(CC)C/C=N/NC(=O)Nc1cc2c(Nc3ccc(F)c(Cl)c3)ncnc2cc1O[C@H]1CCOC1	EGFR L858R/T790M	–	–	13.2

Compound	target	assay	conditions	IC50 [nM]
C=C(Cl)C(=O)Nc1cc(Nc2nc(N3CCc4sccc4C3)c3sccc3n2)c(OC)cc1N(C)CCN(C)C	EGFR L858R/T790M	ELISA	–	13
COc1cc2ncnc(Nc3ccccc3)c2cc1OC	EGFR	mobility shift	–	14
CN(C)C/C=N/NC(=O)Nc1cc2c(Nc3ccc(F)c(Cl)c3)ncnc2cc1O[C@H]1CCOC1	EGFR L858R/T790M	–	–	15.4
OCc1ccc(Nc2ccc3ncnc(Nc4cccc(C(F)(F)F)c4)c3c2)cc1	EGFR	radiometric	–	8.67
O=C(N/N=C/CN1CCOCC1)Nc1cc2c(Nc3ccc(F)c(Cl)c3)ncnc2cc1O[C@H]1CCOC1	EGFR	–	–	1.5
CCC(=O)Nc1cc(Nc2nc(N3CCc4sccc4C3)c3cccnc3n2)c(OC)cc1N1CCSCC1	EGFR L858R/T790M	ELISA	–	> 1000
C=CC(=O)Nc1cc(Nc2nccc(Nc3cc(Cl)c(F)cc3C(C)(C)O)n2)c(OC)cc1N1CC[C@@H](N(C)C)C1	EGFR	–	with preincubation	226
C=CC(=O)Nc1cc(Nc2nccc(-c3cn(C4CC4)c4ccccc34)n2)c(OC)cc1N(C)CCN(C)C	Epidermal growth factor receptor (EGFR, Homo sapiens, UniProt P00533, L861Q)	TR-FRET	–	1.07
COc1cc2c(Nc3ccc(OCCn4ccnc4[N+](=O)[O-])c(Cl)c3)ncnc2cc1OCCCN1CCOCC1	EGFR	FRET	–	190
COc1cc2ncnc(Nc3ccc(F)c(Cl)c3)c2cc1NC(=O)N/N=C/c1cccn1CCN(C)C	EGFR L858R/T790M	–	–	21.7
O=C1c2c(O)cc(O)cc2OC(c2ccc(O)c(O)c2)C1O (stereo not shown)	EGFR	radiometric	–	29000
O=C(N/N=C/c1cccn1CCCN1CCCCC1)Nc1cc2c(Nc3ccc(F)c(Cl)c3)ncnc2cc1O[C@H]1CCOC1	EGFR L858R/T790M	–	–	11.4
COc1cc2ncnc(NCc3cccs3)c2cc1OC	EGFR	mobility shift	–	35
Oc1ncnc2cc(Nc3nc(-c4ccc(Br)cc4)cs3)ccc12	EGFR	ELISA	–	4.96
CN1CCN(C/C=N/NC(=O)Nc2cc3c(Nc4ccc(F)c(Cl)c4)ncnc3cc2O[C@H]2CCOC2)CC1	EGFR L858R/T790M	–	–	11.6
